Data as given in ChEMBL document CHEMBL1671846, “Discovery of a potent and short-acting oral calcilytic with a pulsatile secretion of parathyroid hormone” (ACS Med Chem Lett, 2011).
Activity calls are given as the source filed them. No cut-off for these calls is given here.

Experiments:
[1] = biological target: T1, Extracellular calcium-sensing receptor (Homo sapiens, UniProt P41180); experiment: Antagonist activity at human CaSR expressed in rat PC12h cells by reporter gene assay; format: functional, cell-based, PC-12
T1 sequence (P41180 whole entry): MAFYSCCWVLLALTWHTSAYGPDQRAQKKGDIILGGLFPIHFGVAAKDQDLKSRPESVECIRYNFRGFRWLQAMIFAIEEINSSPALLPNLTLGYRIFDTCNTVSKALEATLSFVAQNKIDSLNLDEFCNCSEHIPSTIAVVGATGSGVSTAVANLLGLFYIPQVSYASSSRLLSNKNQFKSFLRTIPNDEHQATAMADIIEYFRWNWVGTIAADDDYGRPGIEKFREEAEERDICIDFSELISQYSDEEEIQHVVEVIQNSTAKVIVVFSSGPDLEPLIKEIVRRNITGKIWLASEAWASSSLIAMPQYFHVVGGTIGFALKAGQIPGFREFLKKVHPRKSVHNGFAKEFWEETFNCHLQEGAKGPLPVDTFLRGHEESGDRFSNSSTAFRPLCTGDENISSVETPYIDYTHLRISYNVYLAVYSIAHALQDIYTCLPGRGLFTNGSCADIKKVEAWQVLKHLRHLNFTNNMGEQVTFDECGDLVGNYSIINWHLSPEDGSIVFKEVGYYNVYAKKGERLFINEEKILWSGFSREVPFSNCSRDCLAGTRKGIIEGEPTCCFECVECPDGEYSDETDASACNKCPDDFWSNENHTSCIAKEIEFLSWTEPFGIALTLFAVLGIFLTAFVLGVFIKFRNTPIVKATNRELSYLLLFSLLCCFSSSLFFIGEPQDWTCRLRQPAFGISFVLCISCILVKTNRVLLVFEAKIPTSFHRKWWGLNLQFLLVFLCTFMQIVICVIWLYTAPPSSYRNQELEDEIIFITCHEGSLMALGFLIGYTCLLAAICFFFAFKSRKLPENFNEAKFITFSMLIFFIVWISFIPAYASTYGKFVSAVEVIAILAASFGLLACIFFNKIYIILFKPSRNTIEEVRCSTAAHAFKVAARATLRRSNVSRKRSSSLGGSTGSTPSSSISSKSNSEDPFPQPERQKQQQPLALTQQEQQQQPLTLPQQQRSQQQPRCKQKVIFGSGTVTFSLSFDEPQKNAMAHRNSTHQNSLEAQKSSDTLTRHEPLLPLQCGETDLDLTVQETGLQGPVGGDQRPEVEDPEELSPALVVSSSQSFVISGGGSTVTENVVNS
Outline: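 Human CaSR antagonism measured by reporter gene assay in PC12h cells. Values are means of three experiments.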

Rattus norvegicus [2] = experiment: Antiosteoporotic activity in rat assessed as increase of serum parathyroid hormone level at 3 mg/kg, po after 15 to 30 mins relative to control; format: functional
Outline: (§1)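 Rats (n = 5) dosed orally. Serum PTH 1−34 peak increase (Δ) measured at 15 or 30 min and compared with vehicle-treated controls. Scored against the peak given by a 30 mg/kg oral reference aminopropandiol calcilytic: ++ >80%, + 50−80%, below that <50%.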

Rattus norvegicus [3] = experiment: Antiosteoporotic activity in rat assessed as increase of serum parathyroid hormone level at 1 mg/kg, po after 15 to 30 mins relative to control; format: functional; outline: as §1
Cytochrome P450 2D6 = Cytochrome P450 2D6 (Homo sapiens, UniProt P10635); experiment: Inhibition of CYP2D6; format: ADME
Rattus norvegicus [4] = experiment: Antiosteoporotic activity in rat assessed as increase of serum parathyroid hormone level at 10 mg/kg, po after 15 to 30 mins relative to control; format: functional; outline: as §1
[5] = biological target: Beta-2 adrenergic receptor (Homo sapiens, UniProt P07550); experiment: Inhibition of beta2 adrenergic receptor
Rattus norvegicus [6] = experiment: Antiosteoporotic activity in rat assessed as increase of serum parathyroid hormone level at 3 mg/kg, po after 2 hrs; format: functional, organism-based; parameters: dose 3 mg/kg
Outline: (§2)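 Time course in rats (n = 5) after oral dosing of the hemisulfate salt. Serum PTH 1−34 levels followed over time, expressed as mean ± standard deviation.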

[7] = Cmax in rat at 1 mg/kg, po; format: ADME, organism-based; parameters: dose 1 mg/kg, route oral; details: in vivo
Rattus norvegicus [8] = experiment: Antiosteoporotic activity in rat assessed as increase of serum parathyroid hormone level at 3 mg/kg, po after 15 mins; format: functional, organism-based; parameters: dose 3 mg/kg; outline: as §2
[9] = Tmax in rat at 1 mg/kg, po; format: ADME, organism-based; parameters: dose 1 mg/kg, route oral; details: in vivo
[10] = Half life in rat at 1 mg/kg, po; format: ADME, organism-based; parameters: dose 1 mg/kg, route oral; details: in vivo
[11] = biological target: D(1A) dopamine receptor (Homo sapiens) (UniProt P21728); experiment: Inhibition of dopamine D1 receptor up to 10 uM
[12] = Inhibition of serotonin receptor up to 10 uM
Rattus norvegicus [13] = experiment: Antiosteoporotic activity in po dosed rat assessed as increase of serum parathyroid hormone level after 15 to 30 mins; format: functional, organism-based; outline: as §1
[14] = Oral bioavailability in rat at 1 mg/kg; format: ADME, organism-based; details: in vivo, read-out: Activity
[15] = Inhibition of alpha2 adrenergic receptor up to 10 uM
Rattus norvegicus [16] = experiment: Antiosteoporotic activity in rat assessed as increase of serum parathyroid hormone level at 30 mg/kg, po after 15 to 30 mins relative to control; format: functional
Outline: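 Rats (n = 5) dosed orally. Serum PTH 1−34 measured, and the peak increase (Δ), taken at 15 or 30 min after dosing, compared with levels in vehicle-treated control rats.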

Chain of Cytochrome P450 2D6 (P10635 whole entry): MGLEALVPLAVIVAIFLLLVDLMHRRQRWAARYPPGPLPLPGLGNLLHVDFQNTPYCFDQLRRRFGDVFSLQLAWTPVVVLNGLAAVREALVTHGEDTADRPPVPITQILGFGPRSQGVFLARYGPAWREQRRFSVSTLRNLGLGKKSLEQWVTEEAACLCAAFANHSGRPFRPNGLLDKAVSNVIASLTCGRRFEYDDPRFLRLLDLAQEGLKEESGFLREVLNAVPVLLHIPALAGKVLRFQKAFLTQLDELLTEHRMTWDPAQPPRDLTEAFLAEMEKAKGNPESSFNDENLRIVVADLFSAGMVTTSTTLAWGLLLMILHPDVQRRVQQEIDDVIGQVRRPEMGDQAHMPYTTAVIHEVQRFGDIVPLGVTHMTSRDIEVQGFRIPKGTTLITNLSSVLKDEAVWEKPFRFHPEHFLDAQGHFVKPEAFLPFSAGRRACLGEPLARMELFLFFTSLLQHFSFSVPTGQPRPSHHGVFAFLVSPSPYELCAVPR
Chain of D(1A) dopamine receptor (Homo sapiens) (P21728 whole entry): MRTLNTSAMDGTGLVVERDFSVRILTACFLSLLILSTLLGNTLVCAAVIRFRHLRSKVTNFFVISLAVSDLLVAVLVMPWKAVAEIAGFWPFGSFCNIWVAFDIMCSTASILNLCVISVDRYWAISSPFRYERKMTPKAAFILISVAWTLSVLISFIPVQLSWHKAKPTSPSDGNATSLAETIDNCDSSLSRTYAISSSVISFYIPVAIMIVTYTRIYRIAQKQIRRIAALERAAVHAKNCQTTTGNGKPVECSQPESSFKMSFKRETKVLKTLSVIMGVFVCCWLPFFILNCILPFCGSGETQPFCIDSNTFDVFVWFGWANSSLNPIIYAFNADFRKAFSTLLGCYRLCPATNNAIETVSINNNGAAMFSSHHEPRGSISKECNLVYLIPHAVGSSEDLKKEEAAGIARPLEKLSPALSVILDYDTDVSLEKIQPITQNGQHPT
Chain of Beta-2 adrenergic receptor (P07550 whole entry): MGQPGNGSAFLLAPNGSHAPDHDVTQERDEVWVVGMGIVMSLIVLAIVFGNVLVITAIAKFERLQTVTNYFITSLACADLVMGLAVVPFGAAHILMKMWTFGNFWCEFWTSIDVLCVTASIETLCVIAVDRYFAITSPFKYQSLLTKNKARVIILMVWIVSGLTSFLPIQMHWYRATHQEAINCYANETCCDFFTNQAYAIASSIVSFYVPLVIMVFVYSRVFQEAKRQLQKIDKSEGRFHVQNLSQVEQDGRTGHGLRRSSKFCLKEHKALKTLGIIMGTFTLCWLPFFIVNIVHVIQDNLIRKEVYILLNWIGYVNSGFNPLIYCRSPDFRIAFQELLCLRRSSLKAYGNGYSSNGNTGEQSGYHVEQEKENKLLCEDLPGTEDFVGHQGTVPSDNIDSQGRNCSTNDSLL

SMILES | IC50 [1] | IC50 (Cytochrome P450 2D6) | Activity (Rattus norvegicus [2]) | other results
C[C@@H](OC[C@H](O)CNC(C)(C)Cc1ccc2ccccc2c1)c1ccccc1CC(=O)O | 2200 nM | – | – | –
CC(C)(Cc1ccc2ccccc2c1)NC[C@@H](O)CO[C@@H](c1ccccc1CO)C1CC1 | 18 nM | 1.2 µM | – | –
C[C@@H](OC[C@H](O)CNC(C)(C)Cc1ccc2ccccc2c1)c1ccccc1-c1ccc(C(=O)O)cc1 | 4 nM | > 10 µM | 50% | Activity (Rattus norvegicus [4]): >80%; Activity (Rattus norvegicus [3]): <50%
CC(C)(Cc1ccc2ccccc2c1)NC[C@@H](O)COC(c1ccccc1C(=O)O)C1CC1 (mixture of isomers) | > 3000 nM | > 10 µM | – | –
CC(OC[C@H](O)CNC(C)(C)Cc1ccc2ccccc2c1)c1ccc(-c2ccc(C(=O)O)cc2)cc1 (mixture of isomers) | 1500 nM | – | – | –
CC(OC[C@H](O)CNC(C)(C)Cc1ccc2ccccc2c1)c1ccccc1-c1ccc(C(=O)O)cc1 (mixture of isomers) | 11 nM | – | – | –
C[C@@H](OC[C@H](O)CNC(C)(C)Cc1ccc2ccccc2c1)c1ccccc1CCC(=O)O | 24 nM | – | 50% | –
Cc1cc(-c2ccccc2[C@@H](C)OC[C@H](O)CNC(C)(C)Cc2ccc(Cl)c(F)c2)ccc1C(=O)O [ENCALERET] | 12 nM | 11 µM | >80% | Activity (Rattus norvegicus [4]): >80%; IC50 [5]: 1700 nM; Activity (Rattus norvegicus [6]): inactive; Cmax [7]: 475 ng/mL; Activity (Rattus norvegicus [8]): Active; Tmax [9]: 30 min; half-life [10]: 108 min; Activity [11]: inactive; Activity [12]: inactive; Activity (Rattus norvegicus [13]): Dose-dependent effect; bioavailability [14]: 64%; Activity [15]: inactive; Activity (Rattus norvegicus [3]): >80%
Cc1ccccc1[C@H](OC[C@H](O)CNC(C)(C)Cc1ccc2ccccc2c1)C1CC1 | – | – | – | fold change (FC) (Rattus norvegicus [16]): 2
CC(OC[C@H](O)CNC(C)(C)Cc1ccc2ccccc2c1)c1cccc(-c2ccc(C(=O)O)cc2)c1 (mixture of isomers) | 18 nM | – | – | –

Further lines, with some results ahead:

IC50 [1] | IC50 (Cytochrome P450 2D6) | SMILES | Activity (Rattus norvegicus [2]) | other results
5 nM | – | Cc1cc(-c2ccccc2[C@@H](C)OC[C@H](O)CNC(C)(C)Cc2ccc3ccccc3c2)ccc1C(=O)O | >80% | Activity (Rattus norvegicus [3]): <50%
23 nM | – | C[C@@H](OC[C@H](O)CNC(C)(C)Cc1ccc(Cl)c(F)c1)c1ccccc1-c1ccc(C(=O)O)cc1 | >80% | Activity (Rattus norvegicus [3]): 50%
> 3000 nM | – | CC(OC[C@H](O)CNC(C)(C)Cc1ccc2ccccc2c1)c1ccccc1C(=O)O (mixture of isomers) | – | –
> 3000 nM | – | CC(C)(Cc1ccc2ccccc2c1)NC[C@@H](O)COC(c1ccc(C(=O)O)cc1)C1CC1 (mixture of isomers) | – | –
960 nM | > 10 µM | CC(C)(Cc1ccc2ccccc2c1)NC[C@@H](O)COC(c1cccc(C(=O)O)c1)C1CC1 (mixture of isomers) | – | –
